Ends that are not written are not given here. * marks the point of attachment. Biotin = O=C1N[C@H]2[C@H](CS[C@H]2CCCCC(=O)*)N1
Tests used:
β-catenin/BCL9 complexes = target: T1, β-catenin/BCL9 complexes (Homo sapiens, UniProt P35222); assay: BCL9 Co-IP assay in Colo320 and HCT116 cells; assay type: cell-based; conditions: Colo320 and HCT116, 16 hours
T1 sequence (P35222 2-781 limits assumed): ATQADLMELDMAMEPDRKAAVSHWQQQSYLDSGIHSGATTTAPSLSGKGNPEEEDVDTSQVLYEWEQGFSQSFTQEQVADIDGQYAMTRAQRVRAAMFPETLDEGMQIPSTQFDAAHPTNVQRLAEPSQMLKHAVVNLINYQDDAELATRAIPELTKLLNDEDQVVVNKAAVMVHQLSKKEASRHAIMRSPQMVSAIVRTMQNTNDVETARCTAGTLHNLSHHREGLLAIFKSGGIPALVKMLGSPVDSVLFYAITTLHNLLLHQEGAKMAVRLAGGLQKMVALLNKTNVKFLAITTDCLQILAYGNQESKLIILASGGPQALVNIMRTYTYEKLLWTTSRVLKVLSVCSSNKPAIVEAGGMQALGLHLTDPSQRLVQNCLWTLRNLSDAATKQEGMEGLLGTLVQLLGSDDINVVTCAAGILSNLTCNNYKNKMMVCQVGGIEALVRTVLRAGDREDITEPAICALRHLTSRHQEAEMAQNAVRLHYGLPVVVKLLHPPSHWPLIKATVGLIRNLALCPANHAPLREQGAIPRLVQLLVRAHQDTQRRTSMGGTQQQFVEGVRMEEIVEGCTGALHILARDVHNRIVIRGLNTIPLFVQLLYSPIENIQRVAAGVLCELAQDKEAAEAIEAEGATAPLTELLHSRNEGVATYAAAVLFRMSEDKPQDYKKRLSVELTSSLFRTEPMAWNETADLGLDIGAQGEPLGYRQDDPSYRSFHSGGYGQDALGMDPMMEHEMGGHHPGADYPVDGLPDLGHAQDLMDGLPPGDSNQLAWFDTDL
Summary of the method: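 Colo320 and HCT116 cells (with 4T1) were treated for 16 h with DMSO vehicle or 1, 10 or 20 μM compound. Nuclei were isolated and digested with hypotonic and digestion buffers, and nuclear protein was quantified by Bradford. 800 μg nuclear extract was immunoprecipitated overnight at 4°C with 3.5 μg anti-BCL9, with normal rabbit IgG as negative control, then immunoblotted.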

HCT116 cells = assay: Fluorescent staining of lipids and cholesterol in HCT116 cells; assay type: cell-based, human; conditions: treated for 24 and 48 hours
Summary of the method: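 HCT116 cells in glass-bottomed dishes treated with vehicle or 20 μM compound for 4, 8, 24 and 48 h. Fixed in 4% paraformaldehyde, stained with 2 μM BODIPY 493/503 for 15 min plus DAPI (1 μg/ml). Cholesterol stained with a filipin III kit. For localisation at 48 h, filipin was combined with anti-SERCA-ATPase (ER) or LipidSpot (lipid droplets). Imaged with a ×40 dry objective.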

HCT116 and Colo320 cells = assay: Viability assay; assay type: cell-based, human; conditions: 48 hours; for effect of addition of cholesterol on viability: 20 μM compound ± cholesterol 20 μM; for cell viability compared to vehicle controls: 20 μM
Summary of the method: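 HCT116 and Colo320 cells were treated 48 h with the indicated agents at 20 μM, including water-soluble cholesterol, alone or combined. Viability was measured by CellTiter-Glo luminescence in triplicate and expressed relative to vehicle-treated cells.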

AXIN2, CD44, PARP, ABC = assay: Immunoblots of β-catenin–dependent cell lines Colo320 and HCT116; assay type: cell-based, human; conditions: Colo320 and HCT116, 24 and 48 hours
Summary of the method: (§1)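 HCT116 (McCoy's), Colo320 (RPMI 1640) and RKO (DMEM) were grown with 10% FBS at 37°C, 5% CO2, with DMSO as vehicle. Membranes were probed overnight at 4°C with primary antibodies in blocking buffer, then HRP secondary, and detected by chemiluminescence. Densitometry was normalized to actin.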

[1] = target: T2, β-catenin complexes with E-cadherin (Homo sapiens, UniProt P35222); assay: β-catenin Co-IP assay in DLD-1 cells; assay type: cell-based
T2 sequence (P35222 2-781 limits assumed): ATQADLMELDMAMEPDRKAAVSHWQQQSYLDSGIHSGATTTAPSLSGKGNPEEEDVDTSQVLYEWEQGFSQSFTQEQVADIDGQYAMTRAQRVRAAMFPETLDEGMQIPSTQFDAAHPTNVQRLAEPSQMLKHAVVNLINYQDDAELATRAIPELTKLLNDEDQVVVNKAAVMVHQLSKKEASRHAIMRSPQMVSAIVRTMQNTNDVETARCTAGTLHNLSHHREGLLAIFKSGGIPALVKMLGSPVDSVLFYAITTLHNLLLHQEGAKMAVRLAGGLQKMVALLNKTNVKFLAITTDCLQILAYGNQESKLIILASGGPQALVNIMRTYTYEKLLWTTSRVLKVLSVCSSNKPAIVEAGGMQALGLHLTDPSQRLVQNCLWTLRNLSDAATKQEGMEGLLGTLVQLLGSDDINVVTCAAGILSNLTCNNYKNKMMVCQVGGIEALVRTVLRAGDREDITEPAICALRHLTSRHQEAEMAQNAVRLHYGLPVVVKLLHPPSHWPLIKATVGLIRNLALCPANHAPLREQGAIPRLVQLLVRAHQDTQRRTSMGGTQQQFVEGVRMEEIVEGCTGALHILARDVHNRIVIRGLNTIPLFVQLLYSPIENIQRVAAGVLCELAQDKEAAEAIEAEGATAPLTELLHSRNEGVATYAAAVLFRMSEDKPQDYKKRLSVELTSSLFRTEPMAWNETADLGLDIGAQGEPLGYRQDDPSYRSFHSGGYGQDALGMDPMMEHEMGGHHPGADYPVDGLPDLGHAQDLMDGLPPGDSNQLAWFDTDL
T2 sequence (P12830 155-882 partner): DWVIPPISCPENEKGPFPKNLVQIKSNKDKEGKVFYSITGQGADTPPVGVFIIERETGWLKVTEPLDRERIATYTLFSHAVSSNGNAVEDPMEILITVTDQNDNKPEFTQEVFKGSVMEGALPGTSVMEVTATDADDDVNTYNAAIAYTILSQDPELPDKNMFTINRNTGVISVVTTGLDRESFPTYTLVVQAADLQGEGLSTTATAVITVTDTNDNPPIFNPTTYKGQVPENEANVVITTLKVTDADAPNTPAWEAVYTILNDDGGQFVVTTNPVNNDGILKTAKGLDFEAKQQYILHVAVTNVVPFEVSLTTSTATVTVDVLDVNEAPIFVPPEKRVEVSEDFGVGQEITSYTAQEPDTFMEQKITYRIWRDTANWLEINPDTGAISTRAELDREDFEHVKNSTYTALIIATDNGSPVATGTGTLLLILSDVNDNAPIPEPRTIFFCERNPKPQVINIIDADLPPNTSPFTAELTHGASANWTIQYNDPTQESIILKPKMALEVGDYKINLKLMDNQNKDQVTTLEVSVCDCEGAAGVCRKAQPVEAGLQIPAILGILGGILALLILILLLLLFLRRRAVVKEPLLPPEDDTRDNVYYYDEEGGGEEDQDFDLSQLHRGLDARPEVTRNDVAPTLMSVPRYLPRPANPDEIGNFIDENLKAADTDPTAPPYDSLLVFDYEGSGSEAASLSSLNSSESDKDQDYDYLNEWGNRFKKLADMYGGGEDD
Summary of the method: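 DLD-1 cells treated 16 h with DMSO vehicle or 1, 10 or 20 μM compound, then lysed in whole-cell lysis buffer. 800 μg extract incubated with 3.5 μg anti-β-catenin, with normal rabbit IgG as negative control. Protein G magnetic beads added for 1 h at 4°C, washed four times (150 mM NaCl) and eluted in reducing buffer. 2% input included. Immunoblotting used chemiluminescence and actin-normalised densitometry.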

AXIN2, CD44, PARP = assay: Immunoblots of β-catenin–independent cell line RKO; assay type: cell-based, human; conditions: RKO cells
Summary of the method: as §1

Colo320 and HCT116 cells = assay: Proliferation assay, β-catenin–dependent cell lines; assay type: cell-based, human; conditions: 5, 10, or 20 μM; 24, 48, 72, and 96 hours
Summary of the method: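 Colo320, HCT116 and RKO cells were seeded in triplicate at 3000 cells/well and treated with DMSO vehicle or 5, 10 or 20 μM compound. Proliferation was measured by CellTiter-Glo 2.0 luminescence, relative to the respective baseline readings.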

[2] = tested on: Wnt target genes AXIN2 and CD44; assay: RT-qPCR of Wnt target genes in Colo320 and HCT116 cells; assay type: cell-based, human; conditions: 10 or 20 μM for 6, 24, and 48 hours
Summary of the method: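 Colo320 and HCT116 cells treated with DMSO vehicle or 10 or 20 μM compound for 6, 24 and 48 h. Total RNA isolated with TRIzol, reverse-transcribed, and SYBR Green qPCR run. Expression normalised to B2M and PMM1 or GAPDH by the ΔΔCT method.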

[3] = tested on: Wnt transcriptional activity; assay: Dual-luciferase Wnt reporter assay in Colo320 and HCT116 cells; assay type: cell-based, human; conditions: 16 hours, versus vehicle
Summary of the method: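 Stable reporter cells came from lentiviral transduction: firefly luciferase under a 7XTCF promoter and Renilla luciferase under an EF1alpha promoter. 30,000 cells/well were treated 16 h with DMSO vehicle or increasing compound concentrations. Firefly and Renilla signals were read by Dual-Glo, in triplicate.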

[4] = target: human CTNNB1 region 141-305 (short protein) (human) (UniProt P35222); assay: ITC
[5] = target: T3, full-length recombinant β-catenin (1 to 781 amino acids, 88 kDa) (human, UniProt P35222 1-781); assay: AlphaScreen or HTRF
T3 sequence: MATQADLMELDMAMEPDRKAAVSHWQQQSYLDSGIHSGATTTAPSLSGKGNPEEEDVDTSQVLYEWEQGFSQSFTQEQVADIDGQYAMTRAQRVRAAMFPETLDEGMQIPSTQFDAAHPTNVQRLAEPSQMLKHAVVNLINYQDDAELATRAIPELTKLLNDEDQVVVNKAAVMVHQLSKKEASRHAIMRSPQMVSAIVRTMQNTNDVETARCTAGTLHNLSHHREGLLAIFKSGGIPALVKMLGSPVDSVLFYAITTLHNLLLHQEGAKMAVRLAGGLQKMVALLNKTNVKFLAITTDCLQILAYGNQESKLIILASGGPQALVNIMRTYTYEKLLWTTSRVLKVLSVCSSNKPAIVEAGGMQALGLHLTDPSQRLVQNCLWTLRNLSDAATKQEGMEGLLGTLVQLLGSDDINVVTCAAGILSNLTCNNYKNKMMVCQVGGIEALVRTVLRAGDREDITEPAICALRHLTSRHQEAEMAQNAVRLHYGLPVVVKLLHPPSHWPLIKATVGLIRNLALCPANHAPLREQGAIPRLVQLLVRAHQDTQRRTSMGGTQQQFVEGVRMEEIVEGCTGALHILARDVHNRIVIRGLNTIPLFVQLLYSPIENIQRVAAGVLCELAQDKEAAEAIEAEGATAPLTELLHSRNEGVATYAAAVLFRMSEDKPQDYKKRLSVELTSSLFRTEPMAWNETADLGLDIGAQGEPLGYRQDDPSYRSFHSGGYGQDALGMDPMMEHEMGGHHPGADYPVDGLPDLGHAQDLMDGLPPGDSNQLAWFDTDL

Molecule: COc1ccc(C)cc1CN1CCC(c2cc3ncccc3cn2)CC1 [C-3]
- concentration inhibiting β-catenin/BCL9 complexes in Co-IP (β-catenin/BCL9 complexes): 20 µM

Molecule: CCN(CC)CCO[C@H]1CC[C@@]2(C)C(=CC[C@@H]3[C@@H]2CC[C@]2(C)C(=O)CC[C@@H]32)C1.Cl [U-18666A]
- intracellular lipids (BODIPY) (HCT116 cells): substantial intracellular lipid accumulation

Molecule: CC[C@H](C)C(=O)O[C@H]1C[C@@H](C)C=C2C=C[C@H](C)[C@H](CC[C@@H]3C[C@@H](O)CC(=O)O3)[C@H]21 [lovastatin]
- effect of addition of cholesterol on viability (HCT116 and Colo320 cells): did not affect the viability
- cell viability compared to vehicle controls (HCT116 and Colo320 cells): significantly reduced cell viability

Molecule: CC(C)c1cc(C(C)C)c(CC(=O)NS(=O)(=O)Oc2c(C(C)C)cccc2C(C)C)c(C(C)C)c1 [avasimibe]
- effect of addition of cholesterol on viability (HCT116 and Colo320 cells): did not affect the viability
- cell viability compared to vehicle controls (HCT116 and Colo320 cells): significantly reduced cell viability

Molecule: O=C(Nc1ccccc1Oc1nc2ccccc2n2cnnc12)c1cccs1 [C-2]
- PARP cleavage (AXIN2, CD44, PARP, ABC): increased the cleavage of poly(adenosine diphosphate–ribose) polymerase (PARP)
- abundance of active β-catenin (ABC) (AXIN2, CD44, PARP, ABC): decreased abundance of “active” dephosphorylated β-catenin
- protein expression of AXIN2 and CD44 (AXIN2, CD44, PARP, ABC): significantly decreased the protein expression of AXIN2 and CD44
- disruption of β-catenin complexes with E-cadherin [1]: Neither compound disrupted the ability of β-catenin to form complexes with E-cadherin
- PARP cleavage (AXIN2, CD44, PARP): minor PARP cleavage at 10 and 20 μM
- expression of AXIN2 or CD44 protein (AXIN2, CD44, PARP): did not affect their expression of AXIN2 or CD44 protein
- proliferation (Colo320 and HCT116 cells): significantly reduced the proliferation
- expression of AXIN2 and CD44 mRNAs [2]: significantly inhibited the expression of AXIN2 and CD44 mRNAs
- inhibition of Wnt signaling (firefly/renilla luciferase ratio) [3]: significantly inhibited Wnt signaling
- concentration inhibiting β-catenin/BCL9 complexes in Co-IP (β-catenin/BCL9 complexes): 1 µM

Molecule: nonbiotinylated BCL9-HD2 peptide
- Kd [4]: 2740 nM

Molecule: O=C1[C@H](Cc2ccc(O)cc2)N2C(=O)CCN(C(=O)NCc3ccccc3)[C@H]2CN1Cc1cccc2ccccc12 [ICG-001, reference compound]
- inhibition of Wnt signaling (firefly/renilla luciferase ratio) [3]: significantly inhibited Wnt signaling
- cell viability compared to vehicle controls (HCT116 and Colo320 cells): significantly reduced cell viability

B1: N-terminal biotinylated BCL9-HD2 peptide (peptide)
peptide: Biotin-LSQEQLEHRERSLQTLRDIQRM
- binding result [5]: binds
